Test [1] is described as follows: Antioxidant activity assessed as DPPH free radical scavenging activity after 1 hr by microplate reader based assay. In kind it is functional. (In general: Loss of DPPH colour is used to gauge radical scavenging.)
The nature of test [2]: Antioxidant activity assessed as increase in total ferric ion reducing activity using FeCl3.H2O and TPTZ by measuring trolox equivalents at pH 3.6 measured at different time interval up to 150 mins by microplate reader based FRAP assay. In kind it is functional. Also noted: unit not given here. Particulars: time min <=150.
A short description of test [3]: Antioxidant activity assessed as trolox equivalent of AAPH-induced radical scavenging activity preincubated for 10 mins followed by AAPH addition and measured every minute for 35 mins by ORAC fluorescein assay. In kind it is functional. Particulars: time min <=35.
A further test concerns the target Acetylcholinesterase (Electrophorus electricus, UniProt O42275). Nature of the test: (§1) Inhibition of electric eel AChE by Ellman's method. An outline of the steps: (§2)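 Electrophorus electricus AChE stock at 22 U/mL in 20 mM Tris HCl (pH 7.5), diluted 1/100 before use. Compound dilution series in methanol (≤1% DMSO) was preincubated with enzyme and DTNB solution (3 mM, phosphate/Hepes 0.05 M/0.09 M, pH 7.5) for 10 min at 37°C. Acetylthiocholine iodide solution (15 mM) was then added for a further 10 min, and A415 was read. IC50 is the 50% activity inhibition point, from 3 independent experiments.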

A further test deals with Cholinesterase (Equus caballus, UniProt P81908). Nature of the test: (§3) Inhibition of equine BuChE by Ellman's method. An outline of the steps: (§4)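 Equine serum BuChE stock at 22 U/mL in 20 mM Tris HCl (pH 7.5), diluted 3/100 before use. Methanol dilutions of compound (≤1% DMSO) were preincubated 10 min at 37°C with enzyme and 3 mM DTNB solution (phosphate/Hepes buffer, pH 7.5). Butyrylthiocholine iodide solution (15 mM) was then added, with 10 min further incubation, and absorbance was read at 415 nm. IC50 (50% activity inhibited) was taken from 3 independent experiments.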
Cholinesterase, sequence (P81908 whole entry): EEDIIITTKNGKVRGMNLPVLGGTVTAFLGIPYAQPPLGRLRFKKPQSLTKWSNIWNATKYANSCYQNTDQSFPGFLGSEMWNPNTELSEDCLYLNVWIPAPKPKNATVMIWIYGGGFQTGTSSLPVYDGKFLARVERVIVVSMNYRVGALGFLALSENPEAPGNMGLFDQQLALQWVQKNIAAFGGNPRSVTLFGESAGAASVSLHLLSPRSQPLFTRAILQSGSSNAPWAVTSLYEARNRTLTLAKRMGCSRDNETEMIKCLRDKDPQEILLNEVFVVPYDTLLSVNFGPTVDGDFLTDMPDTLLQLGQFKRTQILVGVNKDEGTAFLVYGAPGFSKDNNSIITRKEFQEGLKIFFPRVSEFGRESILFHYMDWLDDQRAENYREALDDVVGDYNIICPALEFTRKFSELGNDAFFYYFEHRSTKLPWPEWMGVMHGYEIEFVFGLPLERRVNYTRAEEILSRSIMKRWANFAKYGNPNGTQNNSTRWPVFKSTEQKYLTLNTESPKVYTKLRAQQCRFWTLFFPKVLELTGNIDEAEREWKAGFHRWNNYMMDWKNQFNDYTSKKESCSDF
(In general: DTNB colorimetry detects thiols as they appear.)

Test [4] can be described thus: Selectivity index, ratio of IC50 for electric eel AChE to IC50 for equine BuChE. The gist of the method: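 Ratio of Ellman-assay IC50 values, AChE IC50 divided by BuChE IC50. Electric eel AChE was diluted 1/100 with acetylthiocholine substrate. Equine BuChE was diluted 3/100 with butyrylthiocholine substrate. Both enzymes were preincubated with compound and DTNB for 10 min at 37°C, given 10 min with substrate, and read at 415 nm.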

In test [5] the target is Cholinesterase (Equus caballus) (UniProt P81908). Nature of the test: Potency index, ratio of rivastigmine IC50 to test compound IC50 for inhibition of equine BuChE.
Cholinesterase (Equus caballus), sequence (P81908 whole entry): as above
The target is the same in test [6]. Briefly: Potency index, ratio of neostigmine IC50 to test compound IC50 for inhibition of equine BuChE.
Test [7] in a line: Potency index, ratio of trolox to test compound for antioxidant activity assessed as trolox equivalent of AAPH scavenging activity by ORAC fluorescein assay. In kind it is functional. The gist of the method:
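Compounds from 10 mM DMSO stocks and Trolox diluted in 75 mM phosphate buffer, pH 7.4. […] with 25 nM sodium fluorescein (solution concentration), then 0.15 M AAPH solution added. Fluorescence (ex 485, em 525 nm) […]. TE from comparing the slopes of Trolox and compound calibration curves; mean ± SD of 3 independent experiments.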

Test [8] can be described thus: Potency index, ratio of test compound trolox equivalent to vanillin trolox equivalent for antioxidant activity assessed as ferric ion reducing activity by FRAP assay. In kind it is functional.
The target in test [9] is Acetylcholinesterase (Electrophorus electricus) (UniProt O42275). The test is described as §1. The gist of the method:
as §2

Test [10] deals with Cholinesterase (Equus caballus) (UniProt P81908). Described as §3. An outline of the steps:
as §4

Seven compounds from ChEMBL document CHEMBL4665766, “Synthesis and in vitro evaluation of vanillin derivatives as multi-target therapeutics for the treatment of Alzheimer's disease” (Bioorg Med Chem Lett, 2020) can be followed below.

Each structure is given as a SMILES string. pIC50: −log10 of the molar value. Active and inactive are the calls of the source. The calls are words filed in the database; no cut-off is given here.

Acetylcholinesterase, sequence (O42275 whole entry): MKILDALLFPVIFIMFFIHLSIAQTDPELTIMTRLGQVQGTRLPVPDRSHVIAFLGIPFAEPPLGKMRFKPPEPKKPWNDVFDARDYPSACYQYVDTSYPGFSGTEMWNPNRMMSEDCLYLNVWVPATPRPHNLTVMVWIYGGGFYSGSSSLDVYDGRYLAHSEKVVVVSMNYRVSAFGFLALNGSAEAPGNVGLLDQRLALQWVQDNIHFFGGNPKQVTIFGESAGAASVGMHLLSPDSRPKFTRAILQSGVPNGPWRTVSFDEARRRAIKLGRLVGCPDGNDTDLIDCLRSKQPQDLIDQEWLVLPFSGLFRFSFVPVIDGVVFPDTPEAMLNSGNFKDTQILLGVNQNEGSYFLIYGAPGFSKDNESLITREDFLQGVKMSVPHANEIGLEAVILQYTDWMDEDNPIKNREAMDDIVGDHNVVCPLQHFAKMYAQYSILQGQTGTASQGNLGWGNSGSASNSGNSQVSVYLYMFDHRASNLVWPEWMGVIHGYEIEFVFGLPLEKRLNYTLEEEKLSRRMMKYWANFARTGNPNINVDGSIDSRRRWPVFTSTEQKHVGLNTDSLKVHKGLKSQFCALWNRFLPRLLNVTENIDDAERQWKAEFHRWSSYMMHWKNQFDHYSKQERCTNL
Acetylcholinesterase (Electrophorus electricus), sequence (O42275 24-633 limits assumed): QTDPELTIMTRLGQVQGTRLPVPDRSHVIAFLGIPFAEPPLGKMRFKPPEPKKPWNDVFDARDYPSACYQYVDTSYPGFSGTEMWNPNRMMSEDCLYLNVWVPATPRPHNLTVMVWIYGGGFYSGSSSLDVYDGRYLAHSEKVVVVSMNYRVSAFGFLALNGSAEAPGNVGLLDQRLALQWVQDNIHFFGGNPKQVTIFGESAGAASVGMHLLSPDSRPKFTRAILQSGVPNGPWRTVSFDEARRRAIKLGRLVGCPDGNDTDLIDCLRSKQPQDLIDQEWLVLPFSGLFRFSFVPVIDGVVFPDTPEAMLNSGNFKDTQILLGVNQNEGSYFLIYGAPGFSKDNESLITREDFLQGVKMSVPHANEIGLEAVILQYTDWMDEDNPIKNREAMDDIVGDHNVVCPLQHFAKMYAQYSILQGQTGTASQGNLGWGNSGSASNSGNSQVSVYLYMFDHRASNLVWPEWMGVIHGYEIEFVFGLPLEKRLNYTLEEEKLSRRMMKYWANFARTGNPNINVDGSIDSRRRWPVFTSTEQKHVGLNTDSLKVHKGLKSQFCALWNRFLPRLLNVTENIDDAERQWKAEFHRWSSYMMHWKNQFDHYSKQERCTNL

As for `COc1cc(CNCCCNC(=O)c2ccccc2CO)ccc1O`, the pIC50 (commonly −log10 of the IC50, conventionally taken in molar units) in [1] was 3.95. The Activity in test [2] came to 0.96.
`COc1cc(CNCCCCCCCN2C(=O)c3cccc4cccc(c34)C2=O)ccc1O`: the figures for the Activity in test [3] and in test [2] were 6.7 and 0.34, respectively. Also, the pIC50 is 4.15 in [1], 5.48 against Acetylcholinesterase and 5.82 against Cholinesterase. For the same compound, the Ratio IC50 in [4] was 2.22.
`COc1cc(CN(CCCN2C(=O)c3cccc4cccc(c34)C2=O)Cc2ccc(O)c(OC)c2)ccc1O`: the Activity in test [3] amounted to 9.43; in test [2], 0.49. Moreover, the pIC50 was 4.78 in [1], 4.84 on Acetylcholinesterase and 6.57 against Cholinesterase. For the same compound, the Ratio IC50 in test [4] worked out at 53.1; in test [5], 3; in [6], 10. Besides, the Ratio in test [7] was 10; in test [8], 25.
With `COc1cc(CNCCCCN2C(=O)c3cccc4cccc(c34)C2=O)ccc1O`, the results for the Activity in test [3] and in test [2] were 8.1 and 0.26, respectively. The pIC50 in [1] is 4.21; at Acetylcholinesterase, 4.86; on Cholinesterase it was 6.05. Besides, the Ratio IC50 in test [4] was 15.2.
As for `COc1cc(CNCCCCCCN2C(=O)c3ccccc3C2=O)ccc1O`, the Activity in test [3] amounted to 13.2; in test [2], 0.23. The pIC50 is 4.08 in [1], 5.33 against Acetylcholinesterase and 6.43 against Cholinesterase. Further, the Ratio IC50 in [4] was determined as 12.6.
Take `COc1cc(C=O)ccc1O` [VANILLIN]: the Activity in test [3] is 2.2; in test [2] it was 0.02. For the same compound, the pIC50 in test [1] is 2.10. In addition, the inhibition result in [9] and in test [10] was “inactive” in each case.
Regarding `CN(C)C(=O)Oc1cccc([N+](C)(C)C)c1` [NEOSTIGMINE], the pIC50 at Acetylcholinesterase was 5.12; on Cholinesterase, 5.53. Besides, the Ratio IC50 in [4] stood at 2.56.
